Results from BindingDB's records for doi:10.1021/jm0110439 (Ghent University, 2002).

Molecular target: T1, Adenosine receptor A1 (Rattus norvegicus, UniProt P25099)
T1 sequence (P25099 whole entry): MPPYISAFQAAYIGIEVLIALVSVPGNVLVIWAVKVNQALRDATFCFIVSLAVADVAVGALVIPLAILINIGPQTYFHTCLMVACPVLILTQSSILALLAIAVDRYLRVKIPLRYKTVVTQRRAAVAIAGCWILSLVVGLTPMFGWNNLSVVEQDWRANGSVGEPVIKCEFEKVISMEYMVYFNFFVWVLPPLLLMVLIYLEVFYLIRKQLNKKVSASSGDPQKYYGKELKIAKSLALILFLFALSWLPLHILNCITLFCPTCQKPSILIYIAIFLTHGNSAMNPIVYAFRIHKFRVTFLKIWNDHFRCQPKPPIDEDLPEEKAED
Assay: GTP-induced shift at rat Adenosine A1 receptor (A1AR)
In short: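 GTP shift taken from these two Ki values. Done only for compounds giving >50% radioligand displacement at 10⁻⁶ M. At least three independent experiments in duplicate.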

Compound	GTP shift
C[C@H]1O[C@@H](n2cnc3c(NC4CCCC4)ncnc32)[C@H](O)[C@H]1O [2-(6-Cyclopentylamino-purin-9-yl)-5-methyl-tetrahydro-furan-3,4-diol]	6.4
C[C@H]1O[C@@H](n2cnc3c(NC4CCCC4)ncnc32)[C@H](O)[C@H]1NC(=O)C1(c2ccccc2)CCCC1 [1-Phenyl-cyclopentanecarboxylic acid [5-(6-cyclopentylamino-purin-9-yl)-4-hydroxy-2-methyl-tetrahydro-furan-3-yl]-amide]	0.84
Cn1cnc2c(NC3CCCC3)ncnc21	0.94
C[C@H]1O[C@@H](n2cnc3c(NC4CCCC4)ncnc32)[C@H](O)[C@H]1NC(=O)C1(c2ccccc2)CCCCC1 [1-Phenyl-cyclohexanecarboxylic acid [5-(6-cyclopentylamino-purin-9-yl)-4-hydroxy-2-methyl-tetrahydro-furan-3-yl]-amide]	0.74

The next lines start with the values.

GTP shift	Compound
0.7	C[C@H]1O[C@@H](n2cnc3c(NC4CCCC4)ncnc32)[C@H](O)[C@H]1NC(=O)CCCc1cccs1 [N-[5-(6-Cyclopentylamino-purin-9-yl)-4-hydroxy-2-methyl-tetrahydro-furan-3-yl]-4-thiophen-2-yl-butyramide]
0.72	C[C@H]1O[C@@H](n2cnc3c(NC4CCCC4)ncnc32)[C@H](O)[C@H]1NC(=O)C1CCCC[C@H]1C(=O)c1cccs1 (some centres undefined) [2-(Thiophene-2-carbonyl)-cyclohexanecarboxylic acid [5-(6-cyclopentylamino-purin-9-yl)-4-hydroxy-2-methyl-tetrahydro-furan-3-yl]-amide]
0.73	Cc1ccc(C(=O)N[C@@H]2[C@@H](O)[C@H](n3cnc4c(NC5CCCC5)ncnc43)O[C@@H]2CO)cc1C [N-[5-(6-Cyclopentylamino-purin-9-yl)-4-hydroxy-2-hydroxymethyl-tetrahydro-furan-3-yl]-3,4-dimethyl-benzamide]
0.7	O=C(N[C@@H]1[C@@H](O)[C@H](n2cnc3c(NC4CCCC4)ncnc32)O[C@@H]1CO)c1ccc(F)c(Cl)c1 [3-Chloro-N-[5-(6-cyclopentylamino-purin-9-yl)-4-hydroxy-2-hydroxymethyl-tetrahydro-furan-3-yl]-4-fluoro-benzamide]
0.69	O=C(CCCc1cccs1)N[C@@H]1[C@@H](O)[C@H](n2cnc3c(NC4CCCC4)ncnc32)O[C@@H]1CO [N-[5-(6-Cyclopentylamino-purin-9-yl)-4-hydroxy-2-hydroxymethyl-tetrahydro-furan-3-yl]-4-thiophen-2-yl-butyramide]
